This is an account of results in ChEMBL document CHEMBL1148274, “Bile acid amides derived from chiral amino alcohols: novel antimicrobials and antifungals” (Bioorg Med Chem Lett, 2004).

Test [1] deals with Sporothrix schenckii. The experiment in a line: Antifungal activity against Sporothrix schenck ii was determined by twofold Micro-broth dilution assay; No data. It is filed as functional, organism-based. In outline: (§1)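 Fungal strains tested by two-fold serial broth microdilution in microtitre plates. Cells diluted in phosphate-buffered saline to 10^6 cfu/mL and inoculated at a final 10^3 cells per 150 µL medium. Medium/inoculum and solvent controls were included. Incubation at 28 °C, then OD read at 600 nm. IC50 is the concentration at which growth is 50% of the control inoculum.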

For the next test, the system named is Trichophyton rubrum. The test can be described thus: Antifungal activity against Trichophyton rubrum was determined by twofold Micro-broth dilution assay. In kind it is functional, organism-based. To be noted: Trichophyton rubrum; read-out: IC50. In outline:
as §1
(In broth dilution the organism is exposed to a series of concentrations in liquid medium.)

The subject of test [2] is Nannizzia gypsea. The experiment in a line: Antifungal activity against Microsporum gypseum was determined by twofold Micro-broth dilution assay; No data. In kind it is functional, organism-based. In outline:
as §1

A further test has as its system Aspergillus flavus. The experiment in a line: Antifungal activity against Aspergillus flavus was determined by twofold Micro-broth dilution assay. It is filed as functional, organism-based. The note with it: Aspergillus flavus; read-out: IC50. The essentials:
as §1

Another test has as its system Aspergillus niger. The experiment in a line: Antifungal activity against Aspergillus niger was determined by twofold Micro-broth dilution assay. It is filed as functional, organism-based. The note with it: Aspergillus niger; read-out: IC50. The essentials: as §1
Another test concerns Candida albicans. The test can be described thus: Antifungal activity against Candida albicans was determined by twofold Micro-broth dilution assay. It is filed as functional, organism-based. To be noted: Candida albicans; read-out: IC50. The essentials: as §1
A further test deals with Escherichia coli. The test can be described thus: Antibacterial activity against gram negative bacteria Escherichia coli was determined by twofold Micro-broth dilution assay. In kind it is functional, organism-based. The essentials: (§2)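 Broth microdilution with two-fold serial dilutions of compound added to pre-inoculated microtitre plates. Inoculum diluted in phosphate-buffered saline to 10^6 cfu/mL, then plated at a final 10^3 cells per 150 µL medium. Controls were medium plus inoculum and a solvent control at the highest-concentration solvent level. Plates incubated at 37 °C and read by OD at 600 nm. IC50 is the concentration giving 50% of control-inoculum growth.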

A further test concerns Shigella flexneri. The experiment in a line: Antibacterial activity against gram negative bacteria Shigella flexenerii was determined by twofold Micro-broth dilution assay. It is filed as functional, organism-based. The essentials: as §2
For test [3], the system named is Sporothrix schenckii. The experiment in a line: Antifungal activity against Sporothrix schenck ii was determined by twofold Micro-broth dilution assay. The note with it: Sporothrix schenckii; read-out: IC50. In kind it is functional, organism-based. The essentials:
as §1

In another test the test system is Histoplasma capsulatum. The test can be described thus: Antifungal activity against Histoplasma capsulatum was determined by twofold Micro-broth dilution assay. In kind it is functional, organism-based. The essentials:
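Fungal broth microdilution. Cells were diluted to 10^6 cfu/mL in phosphate-buffered saline and seeded at a final 10^3 cells per well. Two-fold serial compound dilutions were added. Plates carried inoculum-only and solvent controls, the solvent matched to the highest concentration. After incubation at 28 °C, OD was read at 600 nm. IC50 is the concentration where growth is 50% of control.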

For test [4], the system named is Nannizzia gypsea. The test can be described thus: Antifungal activity against Microsporum gypseum was determined by twofold Micro-broth dilution assay. In kind it is functional, organism-based. The note with it: Nannizzia gypsea; read-out: IC50. In outline:
as §1

A further test deals with Enterococcus faecalis. The experiment in a line: Antibacterial activity against gram positive bacteria Enterococcus faecalis was determined by twofold Micro-broth dilution assay. In kind it is functional, organism-based. In outline: as §2
A further test deals with Staphylococcus aureus. The experiment in a line: Antibacterial activity against gram positive bacteria Staphylococcus aureus was determined by twofold Micro-broth dilution assay. In kind it is functional, organism-based. In outline:
as §2

In test [5] the test system is Staphylococcus epidermidis. The test can be described thus: Antibacterial activity against gram positive bacteria Staphylococcus epidermidis was determined by twofold Micro-broth dilution assay. In kind it is functional, organism-based. In outline:
as §2

A further test concerns Streptococcus mutans. The experiment in a line: Antibacterial activity against gram positive bacteria Streptococcus mutans was determined by twofold Micro-broth dilution assay. It is filed as functional, organism-based. The essentials: as §2
In the next test the test system is Salmonella typhimurium. The experiment in a line: Antibacterial activity against gram negative bacteria Salmonella Typhimurium was determined by twofold Micro-broth dilution assay. It is filed as functional, organism-based, Salmonella enterica subsp. enterica serovar Typhimurium. The note with it: Salmonella enterica. The essentials:
as §2

For a further test, the system named is Klebsiella aerogenes. The test can be described thus: Antibacterial activity against gram negative bacteria Enterobacter aerogens was determined by twofold Micro-broth dilution assay. It is filed as functional, organism-based. The essentials: as §2
The test system of another test is Cryptococcus neoformans. The test can be described thus: Antifungal activity against Cryptococcus neoformans was determined by twofold Micro-broth dilution assay. It is filed as functional, organism-based. The essentials: as §1
The subject of the next test is Salmonella typhi. The experiment in a line: Antibacterial activity against gram negative bacteria Salmonella typhi was determined by twofold Micro-broth dilution assay. In kind it is functional, organism-based, Salmonella enterica subsp. enterica serovar Typhi. To be noted: Salmonella enterica.

Converted amounts (≈) assume the structure as drawn.

What is called IC50 is the midpoint of a concentration-inhibition curve. As for `C[C@@H]1[C@H](O)[C@@H](C)/C=C/C=C/C=C/C=C/C=C/C=C/C=C/[C@H](O[C@@H]2O[C@H](C)[C@@H](O)[C@H](N)[C@@H]2O)C[C@@H]2O[C@](O)(C[C@@H](O)C[C@@H](O)[C@H](O)CC[C@@H](O)C[C@@H](O)CC(=O)O[C@H]1C)C[C@H](O)[C@H]2C(=O)O` [AMPHOTERICIN B], the IC50 came to 5 µg/mL (≈ 5.41 µM) in the test on Sporothrix schenckii [1]; 2.5 µg/mL (≈ 2.71 µM) in the test with Trichophyton rubrum; 2.5 µg/mL (≈ 2.71 µM) in the test with Nannizzia gypsea [2]; 5 µg/mL (≈ 5.41 µM) in the test with Aspergillus flavus; 2.5 µg/mL (≈ 2.71 µM) in the test with Aspergillus niger; 0.0625 µg/mL (≈ 0.0676 µM) in the test on Candida albicans.

Regarding `C[C@H](CCC(=O)N[C@H](CO)[C@H](O)c1ccc([N+](=O)[O-])cc1)[C@H]1CC[C@H]2[C@@H]3CC[C@@H]4C[C@H](O)CC[C@]4(C)[C@H]3C[C@H](O)[C@]12C`, the IC50 with Escherichia coli, with Shigella flexneri, with Sporothrix schenckii [3], with Histoplasma capsulatum, in the test with Nannizzia gypsea [4] and in the test with Trichophyton rubrum was greater than 250 µg/mL throughout. Further, the IC50 with Enterococcus faecalis was 15 µg/mL (≈ 25.6 µM); in the test on Staphylococcus aureus, 7.5 µg/mL (≈ 12.8 µM); in [5], 7.5 µg/mL (≈ 12.8 µM); with Streptococcus mutans, 4 µg/mL (≈ 6.82 µM); with Salmonella typhimurium, greater than 250 µg/mL; in the test with Klebsiella aerogenes, greater than 250 µg/mL. Moreover, the IC50 in the test on Aspergillus flavus, in the test on Cryptococcus neoformans, in the test with Aspergillus niger, in the test on Salmonella typhi and in the test with Candida albicans was greater than 250 µg/mL in each case.
